Measurements published in ChEMBL document CHEMBL3120099, “Novel S1P(1) receptor agonists--part 2: from bicyclo[3.1.0]hexane-fused thiophenes to isobutyl substituted thiophenes” (J Med Chem, 2014).

Columns and labels:
[1] = Lipophilicity, log D of the compound at pH 7.4; type: physicochemical; details: buffer
[2] = molecular target: Sphingosine 1-phosphate receptor 1 (Homo sapiens, UniProt P21453); test: Agonist activity at human recombinant S1P1 receptor expressed in CHO cells assessed as membrane-bound 35S-GTPgammaS incubated 30 mins prior to substrate addition measured after 1 hr by topcount scintillation counting analysis; type: functional, cell-based
[3] = molecular target: Sphingosine 1-phosphate receptor 3 (Homo sapiens, UniProt Q99500); test: Agonist activity at human recombinant S1P3 receptor expressed in CHO cells assessed as membrane-bound 35S-GTPgammaS incubated 30 mins prior to substrate addition measured after 1 hr by topcount scintillation counting analysis; type: functional, cell-based
[4] = Tmax in Wistar rat mesenteric lymph at 10 mg/kg, po; type: ADME, organism-based, Mesenteric lymph node; parameters: dose 10 mg/kg, route oral
Method in brief: (§1)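 Male Wistar rats given 10 mg/kg orally in 5% DMSO/succinylated gelatin. At selected times, anesthesia with thiobutobarbital 150 mg/kg ip, laparotomy and thoracic lymph duct catheter. Mesenteric lymph collected for at least 10 min, with a plasma sample at mid-collection. Methanol precipitation, then LC-MS-MS with internal standard.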

Plasma = test: AUC (0 to 6.4 hrs) in Wistar rat plasma at 10 mg/kg, po; type: ADME, organism-based; parameters: time < 6.4 hr, dose 10 mg/kg, route oral; details: in vivo
[5] = Tmax in Wistar rat plasma at 10 mg/kg, po; type: ADME, organism-based; parameters: dose 10 mg/kg, route oral; method in brief: as §1
[6] = Cmax in Wistar rat plasma at 10 mg/kg, po; type: ADME, organism-based; parameters: dose 10 mg/kg, route oral; method in brief: as §1
[7] = AUC (0 to 6.4 hrs) in Wistar rat mesenteric lymph at 10 mg/kg, po; type: ADME, organism-based, Mesenteric lymph node; parameters: time < 6.4 hr, dose 10 mg/kg, route oral; details: in vivo
[8] = Cmax in Wistar rat mesenteric lymph at 10 mg/kg, po; type: ADME, organism-based, Mesenteric lymph node; parameters: dose 10 mg/kg, route oral; method in brief: as §1
Rattus norvegicus [9] = test: Lymphopenic activity in Wistar rat assessed as reduction in blood lymphocyte count at 10 mg/kg, po after 24 hrs; type: functional
Method in brief: (§2)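 Normotensive male Wistar rats given 1–10 mg/kg by gavage in 5% DMSO/7.5% succinylated gelatin. Blood taken before and 3, 6 and 24 h after dosing, with later times for some compounds. Lymphocytes counted by hematology analyzer. % LC change calculated per animal relative to the predose value (=100%). Mean ± SEM.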

Rattus norvegicus [10] = test: Lymphopenic activity in Wistar rat assessed as reduction in blood lymphocyte count at 10 mg/kg, po after 3 hrs; type: functional; parameters: scale not given: the % may be the effect or the level left; method in brief: as §2
Rattus norvegicus [11] = test: Lymphopenic activity in Wistar rat assessed as reduction in blood lymphocyte count at 10 mg/kg, po after 6 hrs; type: functional; parameters: scale not given: the % may be the effect or the level left; method in brief: as §2
Rattus norvegicus [12] = test: Lymphopenic activity in Wistar rat assessed as reduction in blood lymphocyte count at 10 mg/kg, po after 96 hrs; type: functional; parameters: scale not given: the % may be the effect or the level left; method in brief: as §2

Sequence of Sphingosine 1-phosphate receptor 1 (P21453 whole entry): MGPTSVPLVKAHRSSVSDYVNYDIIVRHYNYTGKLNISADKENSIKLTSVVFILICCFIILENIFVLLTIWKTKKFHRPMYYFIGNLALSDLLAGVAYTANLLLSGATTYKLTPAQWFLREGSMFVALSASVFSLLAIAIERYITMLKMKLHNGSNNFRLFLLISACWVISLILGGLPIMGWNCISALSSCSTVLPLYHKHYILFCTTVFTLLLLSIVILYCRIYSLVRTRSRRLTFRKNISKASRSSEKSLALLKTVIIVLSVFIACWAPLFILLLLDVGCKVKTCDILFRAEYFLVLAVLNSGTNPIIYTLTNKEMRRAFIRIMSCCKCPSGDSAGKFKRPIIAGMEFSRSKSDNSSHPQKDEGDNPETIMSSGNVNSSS
Sequence of Sphingosine 1-phosphate receptor 3 (Q99500 whole entry): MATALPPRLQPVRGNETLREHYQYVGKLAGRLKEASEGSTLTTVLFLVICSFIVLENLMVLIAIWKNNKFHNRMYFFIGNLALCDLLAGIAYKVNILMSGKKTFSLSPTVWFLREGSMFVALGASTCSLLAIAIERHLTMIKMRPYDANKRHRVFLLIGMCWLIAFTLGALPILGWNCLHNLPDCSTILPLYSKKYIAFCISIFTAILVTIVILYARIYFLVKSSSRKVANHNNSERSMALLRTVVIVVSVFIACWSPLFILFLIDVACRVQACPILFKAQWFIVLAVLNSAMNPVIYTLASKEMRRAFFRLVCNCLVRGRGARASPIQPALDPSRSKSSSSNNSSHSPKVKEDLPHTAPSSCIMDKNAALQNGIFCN

Compound | logD [1] | EC50 [2] [nM] | EC50 [3] [nM] | Tmax [4] [h] | AUC (Plasma) [ng/mL/h] | Tmax [5] [h] | Cmax [6] [µg/mL] | AUC [7] [ng/mL/h] | Cmax [8] [µg/mL] | % change in blood lymphocyte count from predose (Rattus norvegicus [9]) [%] | Activity (Rattus norvegicus [10]) [%] | Activity (Rattus norvegicus [11]) [%] | Activity (Rattus norvegicus [12]) [%]
CCc1cc(-c2noc(-c3sc(CC)c4c3CCC(C)(C)C4)n2)cc(C)c1OC[C@@H](O)CO | 5.4 | 2.4 | 15 | 1.4 | 1880 | 6.4 | 0.376 | 31300 | 9.05 | – | – | – | –
Cc1cc(-c2noc(-c3sc(C)c4c3C[C@@H]3[C@H]4C3(C)C)n2)cc(C)c1OCC(O)CNC(=O)CO (mixture of isomers) | – | – | – | – | – | – | – | – | – | -73 | -66 | -69 | 30
